# Calls of active or inactive are those of the source. Where a SMILES comes first, the peptide text is derived from it. Bridges are numbered along the chain shown (N, C = ends). [ ]: non-standard residue; d: D form. Dmt = Cc1cc(O)cc(C)c1C[C@H](N)C(=O)O
# Legend:
# Mu-type opioid receptor = Mu-type opioid receptor (Rattus norvegicus, UniProt P33535); assay: Displacement of [3H]DAMGO from Wistar rat mu opioid receptor by liquid scintillation counting
# Outline: (§1)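 Crude membranes from Wistar rat brain incubated with [3H]DAMGO for mu or [3H][Ile5,6]deltorphin-2 for delta. Non-specific binding defined with naloxone. Reaction ended by rapid filtration on GF/B strips soaked in 0.5% […], then two ice-cold Tris-HCl washes. Bound radioactivity counted by liquid scintillation after overnight extraction. IC50 from three independent experiments in duplicate; ratio is delta IC50/mu IC50.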
# [1] = target: Delta-type opioid receptor (Rattus norvegicus, UniProt P33533); assay: Displacement of [3H][Ile5,6]deltorphin 2 from delta opioid receptor in Wistar rat brain membrane by liquid scintillation counting; type: cell membranes; outline: as §1
# Sequence of Delta-type opioid receptor (P33533 whole entry): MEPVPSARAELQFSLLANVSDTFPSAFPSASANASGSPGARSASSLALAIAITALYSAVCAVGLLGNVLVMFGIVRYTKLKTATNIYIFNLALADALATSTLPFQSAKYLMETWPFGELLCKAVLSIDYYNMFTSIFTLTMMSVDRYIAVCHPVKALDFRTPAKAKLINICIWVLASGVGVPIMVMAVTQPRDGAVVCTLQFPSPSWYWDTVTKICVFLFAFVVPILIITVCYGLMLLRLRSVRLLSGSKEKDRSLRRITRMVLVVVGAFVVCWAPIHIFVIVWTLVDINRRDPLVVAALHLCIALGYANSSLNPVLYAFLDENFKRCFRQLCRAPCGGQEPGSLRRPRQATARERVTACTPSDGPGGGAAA
# Rattus norvegicus = species: Rattus norvegicus; assay: Selectivity ratio of IC50 for delta opioid receptor in Wistar rat brain membrane to IC50 for mu opioid receptor in Wistar rat brain membrane; type: cell membranes; outline: as §1
# [2] = Half life in Wistar rat brain at 0.5 mM by RP-HPLC analysis; type: ADME, tissue-based
# Outline: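 Pooled rat brains homogenized in 20 volumes of 50 mM Tris-HCl, pH 7.4. Homogenate at 10 mg protein/ml incubated with an equal volume of 0.5 mM peptide at 37 °C for 0–60 min. Reaction stopped on ice with 1 M HCl, then centrifuged at 20,000g. Three experiments in duplicate.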
# Mus musculus [3] = assay: Antinociceptive activity in icv dosed in Swiss albino mouse assessed as paw licking latency by hot plate method; type: functional, organism-based
# Outline: (§2)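 Male Swiss albino mice (20–26 g), 10 per group. Peptides dissolved in DMSO, diluted in saline, given i.c.v. with a Hamilton syringe and 0.5 mm needle, 5 min before testing in dose–response runs. Mouse confined by a plastic cylinder on a 55 °C hot plate. Latencies to paw licking, rearing and jumping recorded, 240 s cut-off. %MPE = (t1−t0)/(t2−t0)×100. ED50 derived from dose–response.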
# Mus musculus [4] = assay: Antinociceptive activity in icv dosed in Swiss albino mouse assessed as rearing latency by hot plate method; type: functional, organism-based; outline: as §2
# Mus musculus [5] = assay: Antinociceptive activity in icv dosed in Swiss albino mouse assessed as jumping latency by hot plate method; type: functional; outline: as §2
# Mus musculus [6] = assay: Antinociceptive activity in Swiss albino mouse assessed as jumping latency at 10 ng, icv up to 30 mins by hot plate method; type: functional, organism-based; outline: as §2
# Mus musculus [7] = species: Mus musculus; assay: Antinociceptive activity in Swiss albino mouse assessed as jumping latency at 3 ng by hot plate method in presence of beta funaltrexamine; type: functional, organism-based
# Outline: (§3)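 Hot plate test at 55 °C in male Swiss albino mice, 10 per group, with jumping latency read and a 240 s cut-off. Antagonists were given i.c.v.: beta-funaltrexamine, naltrindole at 1 µg/animal, nor-binaltorphimine at 5 µg/animal. Agonist peptides were given i.c.v. at 3 ng/animal. Inhibition of jumping expressed as %MPE.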
# Mus musculus [8] = species: Mus musculus; assay: Antinociceptive activity in Swiss albino mouse assessed as jumping latency at 3 ng by hot plate method in presence of naltrindole; type: functional, organism-based; outline: as §3
# Mus musculus [9] = species: Mus musculus; assay: Antinociceptive activity in Swiss albino mouse assessed as jumping latency at 3 ng by hot plate method in presence of norbinaltorphimine; type: functional, organism-based; outline: as §3
# Brain = assay: Drug uptake in Swiss albino mouse brain 0.01 to 1 mg/kg, iv; type: ADME, organism-based; design: dose 0.01-1 mg/kg, route intravenous; conditions: in vivo
# Outline: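 Blood–brain barrier passage judged in vivo. Peptides at 0.01 and 1 mg/kg were injected intravenously into male Swiss albino mice 30 min before a 55 °C hot plate test. Paw licking, rearing and jumping latencies recorded with a 240 s cut-off and expressed as %MPE.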
# Mus musculus [10] = assay: Antinociceptive activity in Swiss albino mouse assessed as jumping latency at 10 ug, icv up to 90 mins by hot plate method; type: functional, organism-based; outline: as §2
# Mus musculus [11] = assay: Antinociceptive activity in Swiss albino mouse assessed as jumping latency at 10 ug, icv after 5 to 10 mins by hot plate method; type: functional, organism-based; outline: as §2
# Mus musculus [12] = assay: Antinociceptive activity in Swiss albino mouse assessed as jumping latency at 3 ug, icv after 5 to 10 mins by hot plate method; type: functional, organism-based; outline: as §2
# Mus musculus [13] = assay: Antinociceptive activity in icv dosed Swiss albino mouse assessed as jumping latency at 3 ug, icv up to 90 mins by hot plate method; type: functional, organism-based; outline: as §2
# Sequence of Mu-type opioid receptor (P33535 whole entry): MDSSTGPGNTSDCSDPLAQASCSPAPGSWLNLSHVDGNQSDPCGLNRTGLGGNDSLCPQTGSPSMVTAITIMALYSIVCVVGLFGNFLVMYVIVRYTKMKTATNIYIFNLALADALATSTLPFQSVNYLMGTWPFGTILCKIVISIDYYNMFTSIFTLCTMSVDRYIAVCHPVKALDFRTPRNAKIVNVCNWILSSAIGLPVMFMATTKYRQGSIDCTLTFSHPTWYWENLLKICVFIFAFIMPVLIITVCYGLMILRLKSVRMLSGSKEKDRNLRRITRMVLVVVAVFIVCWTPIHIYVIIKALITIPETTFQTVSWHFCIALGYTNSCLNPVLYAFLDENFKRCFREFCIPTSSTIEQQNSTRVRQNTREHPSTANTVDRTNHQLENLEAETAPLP
smiles,measurement,setting,value
Cc1cc(O)cc(C)c1C[C@H](N)C(=O)N[C@@H]1CCCCNC(=O)C[C@@H](C(N)=O)NC(=O)[C@H]2CCCN2C(=O)[C@H](Cc2ccccc2)NC1=O,IC50,Mu-type opioid receptor,5.6 nM
same,IC50,[1],132 nM
same,Ratio IC50,Rattus norvegicus,23.5
same,half-life at 500 µM,[2],> 16.7 h
same,Activity,Mus musculus [3],Dose-dependent effect
same,Activity,Mus musculus [4],Dose-dependent effect
same,Activity,Mus musculus [5],Dose-dependent effect
same,ED50,Mus musculus [5],<0.01 µg
same,Activity,Mus musculus [6],Active
same,Activity,Mus musculus [7],inactive
same,Activity,Mus musculus [8],Active
same,Activity,Mus musculus [9],Active
same,Drug uptake,Brain,Not Active
NC(=O)[C@@H]1CCCCNC(=O)C[C@@H](NC(=O)[C@@H](N)Cc2ccc(O)cc2)C(=O)N[C@@H](Cc2ccccc2)C(=O)N2CCC[C@@H]2C(=O)N1,IC50,Mu-type opioid receptor,15.3 nM
same,IC50,[1],> 1000 nM
same,Ratio IC50,Rattus norvegicus,> 65.3
same,half-life at 500 µM,[2],1.05 h
same,Activity,Mus musculus [3],Dose-dependent effect
same,Activity,Mus musculus [4],Dose-dependent effect
same,Activity,Mus musculus [5],Dose-dependent effect
same,ED50,Mus musculus [5],0.07 µg
Cc1cc(O)cc(C)c1C[C@H](N)C(=O)N[C@@H]1CC(=O)NCCCC[C@@H](C(N)=O)NC(=O)[C@H]2CCCN2C(=O)[C@H](Cc2ccccc2)NC1=O,IC50,Mu-type opioid receptor,4.4 nM
same,IC50,[1],58.3 nM
same,Ratio IC50,Rattus norvegicus,13.2
same,half-life at 500 µM,[2],10.4 h
same,Activity,Mus musculus [3],Dose-dependent effect
same,Activity,Mus musculus [4],Dose-dependent effect
same,Activity,Mus musculus [5],Dose-dependent effect
same,ED50,Mus musculus [5],<0.01 µg
same,Activity,Mus musculus [6],Active
same,Activity,Mus musculus [7],inactive
same,Activity,Mus musculus [8],Active
same,Activity,Mus musculus [9],Active
same,Drug uptake,Brain,Not Active
NC(=O)[C@@H]1CCCN1C(=O)[C@H](Cc1ccccc1)NC(=O)[C@@H]1CCCN1C(=O)[C@@H](N)Cc1ccc(O)cc1 [MORPHICEPTIN] (H-YPFP-NH2),IC50,Mu-type opioid receptor,56.6 nM
same,IC50,[1],> 1000 nM
same,Ratio IC50,Rattus norvegicus,> 17.7
same,Activity,Mus musculus [10],Active
same,half-life at 500 µM,[2],0.278 h
same,Activity,Mus musculus [3],Dose-dependent effect
same,Activity,Mus musculus [4],Dose-dependent effect
same,Activity,Mus musculus [5],Dose-dependent effect
same,ED50,Mus musculus [5],5.11 µg
same,Activity,Mus musculus [11],Active
CC(C)[C@H](NC(=O)[C@H](CCC(=O)O)NC(=O)[C@H](Cc1ccccc1)NC(=O)[C@H](C)NC(=O)[C@@H](N)Cc1ccc(O)cc1)C(=O)N[C@H](C(=O)NCC(=O)O)C(C)C [DELTORPHINE II],IC50,[1],0.08 nM
NC(=O)[C@@H]1CC(=O)NCCCC[C@@H](NC(=O)[C@@H](N)Cc2ccc(O)cc2)C(=O)N[C@@H](Cc2ccccc2)C(=O)N2CCC[C@@H]2C(=O)N1,IC50,Mu-type opioid receptor,89.5 nM
same,IC50,[1],> 1000 nM
same,Ratio IC50,Rattus norvegicus,> 11.2
same,half-life at 500 µM,[2],1.95 h
same,Activity,Mus musculus [3],Dose-dependent effect
same,Activity,Mus musculus [4],Dose-dependent effect
same,Activity,Mus musculus [5],Dose-dependent effect
same,ED50,Mus musculus [5],0.02 µg
NC(=O)[C@H](Cc1ccccc1)NC(=O)[C@H](Cc1ccccc1)NC(=O)[C@@H]1CCCN1C(=O)[C@@H](N)Cc1ccc(O)cc1 [ENDOMORPHIN 2],half-life at 500 µM,[2],0.238 h
same,Activity,Mus musculus [3],Dose-dependent effect
same,Activity,Mus musculus [4],Dose-dependent effect
same,Activity,Mus musculus [5],Dose-dependent effect
same,ED50,Mus musculus [5],5.48 µg
same,Activity,Mus musculus [12],Active
same,Activity,Mus musculus [13],Active
NC(=O)[C@@H]1CC(=O)NCCCC[C@@H](NC(=O)[C@@H](N)Cc2ccc(O)cc2)C(=O)N[C@@H](Cc2ccccc2)C(=O)N[C@@H](Cc2ccccc2)C(=O)N1 (H-Y[dK]FFD-NH2; lactam 2-5),IC50,Mu-type opioid receptor,0.56 nM
same,IC50,[1],279 nM
same,Ratio IC50,Rattus norvegicus,498
same,half-life at 500 µM,[2],6.05 h
same,Activity,Mus musculus [3],Dose-dependent effect
same,Activity,Mus musculus [4],Dose-dependent effect
same,Activity,Mus musculus [5],Dose-dependent effect
same,ED50,Mus musculus [5],0.05 µg
Cc1cc(O)cc(C)c1C[C@H](N)C(=O)N[C@@H]1CCCCNC(=O)C[C@@H](C(N)=O)NC(=O)[C@H](Cc2ccccc2)NC(=O)[C@H](Cc2ccccc2)NC1=O (H-[Dmt][dK]FFD-NH2; lactam 2-5),IC50,Mu-type opioid receptor,0.26 nM
same,IC50,[1],400 nM
same,Ratio IC50,Rattus norvegicus,> 1000
same,half-life at 500 µM,[2],> 16.7 h
same,Activity,Mus musculus [3],Dose-dependent effect
same,Activity,Mus musculus [4],Dose-dependent effect
same,Activity,Mus musculus [5],Dose-dependent effect
same,ED50,Mus musculus [5],0.02 µg

# — ChEMBL document CHEMBL1926652, “Effect of 2',6'-dimethyl-L-tyrosine (Dmt) on pharmacological activity of cyclic endomorphin-2 and morphiceptin analogs” (Bioorg Med Chem, 2011)
